These results are taken from ChEMBL document CHEMBL1144934, “Efficacious and orally bioavailable thrombin inhibitors based on a 2,5-thienylamidine at the P1 position: discovery of N-carboxymethyl-d-diphenylalanyl-l-prolyl[(5-amidino-2-thienyl)methyl]amide” (J Med Chem, 2003).

Series [1] concerns the target Prothrombin (Homo sapiens, UniProt P00734). Description: In vitro inhibition constant (Ki) against human thrombin.
Series [2] in a line: Area under curve (AUC) was measured after oral dosing at 30 mg/kg in rat. Type of series: ADME, organism-based. More on the design: dose 30 mg/kg, route oral. The conditions noted are these: in vivo.
Series [3] is described as follows: Maximal plasma concentration in rats after 30 mg/kg oral dose. It is filed as ADME, organism-based. More on the design: dose 30 mg/kg, route oral. The conditions noted are these: rat.
The nature of series [4]: In vitro metabolic stability was determined using liver S9 fraction from monkey at initial concentration of 20 uM. Conditions: simiiformes, read-out: Recovery. It is filed as ADME, subcellular. In outline: (§1)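 Liver S9 (9000g supernatant of homogenate in Tris-acetate pH 7.4, KCl, EDTA) from rat, dog, monkey (pooled, n = 2) or human (n = 2); 20 µM final compound with NADPH generating system and S9 6.72 mg/mL in 100 mM phosphate pH 7.4, 37 °C. Samples methanol-deproteinized, HPLC; recovery after 30 min reported; no-NADPH control.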

Series [5] in a line: In vitro metabolic stability was determined using liver S9 fraction from rat at initial concentration of 20 uM. Type of series: ADME. Conditions: read-out: Recovery. The method in brief:
as §1

A short description of series [6]: In vitro metabolic stability was determined using liver S9 fraction from dog at initial concentration of 20 uM. It is filed as ADME, Canis lupus familiaris. The conditions noted are these: read-out: Recovery. In outline:
as §1

Series [7] is described as follows: In vitro metabolic stability was determined using liver S9 fraction from human at initial concentration of 20 uM. It is filed as ADME. The conditions noted are these: liver S9 fraction, read-out: Recovery. The method in brief:
as §1

Series [8] can be described thus: Area under curve (AUC) was determined after intravenous dosing at 10 mg/kg in rat. It is filed as ADME, organism-based. The conditions noted are these: in vivo. Details: dose 10 mg/kg, route intravenous. The method in brief:
(§2)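 Male Sprague–Dawley rats (250–300 g), femoral artery and vein cannulated under light ether anesthesia; after recovery, 10 mg/kg given via femoral vein. Arterial blood sampled at 0, 1, 5, 15, 30, 60, 90, 120, 180, 240 min, collected into heparinized tubes, deproteinized with 2 volumes methanol, centrifuged; supernatant analyzed by HPLC (0.1% TFA/acetonitrile 81:19).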

In series [9] the test system is Rattus norvegicus. Description: Ex vivo activated clotting time was measured in rat plasma at 1 mg/kg. It is filed as functional.
Series [10] is described as follows: Half life of compound was determined after intravenous dosing at 10 mg/kg in rat. Type of series: ADME, organism-based. Details: dose 10 mg/kg, route intravenous. Conditions: in vivo. In outline:
as §2

The test system of series [11] is Rattus norvegicus. Briefly: In vivo inhibition of thrombus formation in thromboplastin-induced deep vein thrombosis (DVT) rat model after iv bolus dosing at 1 mg/kg. It is filed as functional.
Series [12] is described as follows: Bioavailability in rat. It is filed as ADME, organism-based. The conditions noted are these: in vivo.
Series [13] is described as follows: Steady state volume of distribution (Vdss) was determined after intravenous dosing at 10 mg/kg in rat. Type of series: ADME, organism-based. Details: dose 10 mg/kg, route intravenous. The conditions noted are these: in vivo, read-out: Vdss. In outline: as §2
A short description of series [14]: Clearance value was determined after intravenous dosing at 10 mg/kg in rat. It is filed as ADME, organism-based. More on the design: dose 10 mg/kg, route intravenous. The conditions noted are these: in vivo. In outline:
as §2

One may read the Ki as a measure of affinity in units of concentration, obtained from inhibition or displacement. Compound `CN(C(=O)C(NS(=O)(=O)c1ccc2ccccc2c1)c1ccc(C(=N)NN)cc1)C1CCCC1` (configuration not stated) registered a Ki in series [1] of 400 pM.

As usually defined, the AUC is concentration integrated over time. By Cmax is commonly meant the peak of the concentration-time curve. The compound `N=C(N)c1ccc(CNC(=O)[C@@H]2CCCN2C(=O)[C@H](NS(N)(=O)=O)C(c2ccccc2)c2ccccc2)c(F)c1` gave an AUC in [2] of 1480 ng·h/mL. In series [3], this compound registered a Cmax of 1100 ng/mL. The same compound came in with a Ki in series [1] of 10 pM.

Turning to `N=C(N)c1ccc(CNC(=O)[C@@H]2CCCN2C(=O)[C@H](NCC(=O)O)C(c2ccccc2)c2ccccc2)cc1`, the remaining at 20 µM in series [4] came out at 80%; in [5] it was 87%; in series [6], 95%; in series [7], 97%. Moreover, the AUC in [2] is 2000 ng·h/mL. In [3], this compound showed a Cmax of 1300 ng/mL. Further, in series [1], the affinity corresponds to a Ki of 13 pM.

Compound `N=C(N)c1csc(CNC(=O)[C@@H]2CCCN2C(=O)[C@H](NS(N)(=O)=O)C(c2ccccc2)c2ccccc2)c1` registered a Cmax in series [3] of 2000 ng/mL. This compound yielded a Ki in series [1] of 20 pM.

Compound `CS(=O)(=O)N[C@@H](C(=O)N1CCC[C@H]1C(=O)NCc1ccc(C(=N)N)cc1)C(c1ccccc1)c1ccccc1` had an AUC in [2] of 4380 ng·h/mL. The same compound gave a Cmax in series [3] of 2800 ng/mL.

As for `N=C(N)c1ccc(CNC(=O)[C@@H]2CCCN2C(=O)[C@H](NS(N)(=O)=O)C(c2ccccc2)c2ccccc2)cn1`, the AUC in series [2] is 4100 ng·h/mL. The compound further registered a Cmax in series [3] of 1600 ng/mL.

The compound `N=C(N)c1cc(CNC(=O)[C@@H]2CCCN2C(=O)[C@H](NS(N)(=O)=O)C(c2ccccc2)c2ccccc2)cs1` registered a Cmax in series [3] of 500 ng/mL. The compound further displayed a Ki in series [1] of 160 pM.

The half-life is the time needed for the level to fall by half in the phase considered. A word on the inhibition in vivo: it is the percentage by which the read-out fell short of the control. Broadly, the bioavailability is the share of a dose that reaches the circulation, judged against a reference dose that is usually intravenous. A word on the clearance: it is the rate of elimination divided by the concentration. For the compound `COC(=O)N[C@@H](C(=O)N1CCC[C@H]1C(=O)NCc1ccc(C(=N)N)cc1)C(c1ccccc1)c1ccccc1`, the AUC was 56800 ng·h/mL in [8] and 9900 ng·h/mL in [2]. Also, the remaining at 20 µM in series [4] came to 39%; in series [5], 80%; in series [6], 65%; in series [7] it was 86%. Besides, the ACT in series [9] was 6.8. In addition, the half-life in series [10] was found to be 1.15 h. In series [11], this compound had an inhibition in vivo at 1 mg/kg of 100%. Moreover, the Cmax in [3] is 4000 ng/mL. Besides, in [12], the bioavailability was found to be 6%. Besides, the Vd in series [13] came out at 0.174 L/kg. The same compound gave a clearance in [14] of 3 mL/min/kg.

With `CS(=O)(=O)N[C@@H](C(=O)N1CCC[C@H]1C(=O)NCc1ccc(C(=N)N)s1)C(c1ccccc1)c1ccccc1.N=C(N)c1ccccc1`, the exposure (AUC) in [2] was 1420 ng·h/mL. The compound also displayed a Cmax in series [3] of 1300 ng/mL. This compound also registered a Ki in series [1] of 5 pM.

In the case of `COC(=O)N[C@@H](C(=O)N1CCC[C@H]1C(=O)NCc1ccc(C(=N)N)nc1)C(c1ccccc1)c1ccccc1`, the AUC is 80400 ng·h/mL in series [8] and 26100 ng·h/mL in [2]. Also, the ACT in [9] was 6. Besides, the half-life in series [10] was found to be 1.35 h. In addition, in series [11], the inhibition in vivo at 1 mg/kg amounted to 100%. In series [3], this compound yielded a Cmax of 14000 ng/mL. The bioavailability in series [12] is 11%. In series [13], the Vd is 0.139 L/kg. The Ki in series [1] was determined as 17 pM. This compound also had a clearance in series [14] of 2.1 mL/min/kg.

Compound `COC(=O)N[C@@H](C(=O)N1CCC[C@H]1C(=O)NCc1coc(C(=N)N)c1)C(c1ccccc1)c1ccccc1` showed an AUC in series [2] of 18600 ng·h/mL. The concentration in series [3] peaked (Cmax) at 7100 ng/mL. In series [1], this compound showed a Ki of 1400 pM.

In [1], `N=C(N)c1ccc(CNC(=O)[C@@H]2CCCN2C(=O)[C@H](NCCC(=O)O)C(c2ccccc2)c2ccccc2)s1` showed a Ki of 10 pM.

In turn, `COC(=O)N[C@@H](C(=O)N1CCC[C@H]1C(=O)NCc1cc(C(=N)N)cs1)C(c1ccccc1)c1ccccc1` came in with a Cmax in [3] of 4600 ng/mL. In series [1], this compound registered a Ki of 170 pM.

The compound `N=C(N)c1ccc(CNC(=O)[C@@H]2CCCN2C(=O)[C@H](NS(N)(=O)=O)C(c2ccccc2)c2ccccc2)cc1F` gave an AUC in [2] of 3430 ng·h/mL. In addition, the Cmax in series [3] is 2400 ng/mL. The same compound came in with a Ki in series [1] of 8 pM.

The compound `N=C(N)c1ccc(CNC(=O)[C@@H]2CCCN2C(=O)[C@H](NS(N)(=O)=O)C(c2ccccc2)c2ccccc2)o1` showed an AUC in [2] of 2270 ng·h/mL. The same compound registered a Cmax in [3] of 1000 ng/mL. Further, in series [1], the Ki was 430 pM.
